# Source: BindingDB's records for doi:10.1021/jm9708588 (National University of Singapore, 1998)
# Biological target: not listed separately
# Test: The compound was evaluated for its ability to inhibit [3H]NMS binding to Muscarinic acetylcholine receptor in heart
row,SMILES,Ki
1,CCC#CCON=C1CC2CCC(C1)N2C,63.1 µM

# Biological target: Muscarinic acetylcholine receptor M3 (Rattus norvegicus, UniProt P08483)
# Test: Binding affinity to Muscarinic acetylcholine receptor M3 by measuring its ability to displace [3H]N-methylscopolamine binding in rat submandibulary gland
# Procedure, shortened: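 Rat submandibulary gland membranes prepared in Na+/Mg2+ HEPES buffer pH 7.4. Nonspecific binding defined with 1 μM (±)-QNB. Pellet obtained by centrifugation and counted by scintillation. Triplicate determinations. Ki derived from IC50 by Cheng–Prusoff.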
# Muscarinic acetylcholine receptor M3, sequence (P08483 whole entry): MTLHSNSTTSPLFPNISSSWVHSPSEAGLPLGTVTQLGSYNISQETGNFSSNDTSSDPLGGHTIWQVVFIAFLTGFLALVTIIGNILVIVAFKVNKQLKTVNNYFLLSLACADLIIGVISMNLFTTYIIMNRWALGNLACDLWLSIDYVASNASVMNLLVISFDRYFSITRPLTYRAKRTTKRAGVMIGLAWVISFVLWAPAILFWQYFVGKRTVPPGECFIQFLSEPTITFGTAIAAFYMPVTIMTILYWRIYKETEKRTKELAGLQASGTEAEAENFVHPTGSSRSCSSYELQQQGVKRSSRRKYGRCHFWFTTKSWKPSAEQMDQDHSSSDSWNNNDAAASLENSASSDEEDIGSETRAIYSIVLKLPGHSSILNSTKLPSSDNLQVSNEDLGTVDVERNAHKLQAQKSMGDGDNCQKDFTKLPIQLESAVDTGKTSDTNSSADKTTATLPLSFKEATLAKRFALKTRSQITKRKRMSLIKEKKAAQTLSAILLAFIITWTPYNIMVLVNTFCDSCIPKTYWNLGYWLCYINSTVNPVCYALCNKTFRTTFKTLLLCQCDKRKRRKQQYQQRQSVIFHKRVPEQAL
row,SMILES,Ki
1,C[N+](C)(C)CC#CCOC(=O)Nc1cccc(Cl)c1 [McN-A-343],2.51 µM

# Biological target: T1, Muscarinic acetylcholine receptor M1 (Rattus norvegicus, UniProt P08482)
# T1 sequence (P08482 whole entry): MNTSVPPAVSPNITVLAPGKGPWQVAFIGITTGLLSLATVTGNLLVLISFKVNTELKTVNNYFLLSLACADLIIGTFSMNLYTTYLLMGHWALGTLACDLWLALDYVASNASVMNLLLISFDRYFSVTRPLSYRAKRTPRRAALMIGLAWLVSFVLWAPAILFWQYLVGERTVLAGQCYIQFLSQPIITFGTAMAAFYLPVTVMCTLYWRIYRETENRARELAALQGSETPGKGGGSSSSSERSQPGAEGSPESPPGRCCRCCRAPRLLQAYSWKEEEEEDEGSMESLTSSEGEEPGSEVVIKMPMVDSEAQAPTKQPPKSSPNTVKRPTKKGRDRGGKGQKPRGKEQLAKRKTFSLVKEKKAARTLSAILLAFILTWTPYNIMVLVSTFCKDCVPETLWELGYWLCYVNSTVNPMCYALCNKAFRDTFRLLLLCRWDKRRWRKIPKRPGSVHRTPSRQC
# Test: Binding affinity to Muscarinic acetylcholine receptor M1 by measuring its ability to displace [3H]pirenzepine from rat cerebral cortex
row,SMILES,Ki
1,CC#CCCON=C1CC2CCC(C1)N2C,0.794 µM
2,CC#CCON=C1CCN(C)CC1,3.98 µM
3,CCC#CCON=C1CCN(C)CC1,3.98 µM
4,C#CCON=C1CC2CCC(C1)N2C,1.25 µM
5,C#CCCON=C1CC2CCC(C1)N2C,1.58 µM
6,C#CC(CC)ON=C1CCN(C)CC1 (stereo unspecified),6.3 µM
7,CN1C2CCC1CC(=NO)C2,501 µM
8,C#CC(CC)ON=C1CC2CCC(C1)N2C (stereo unspecified),0.316 µM
9,CON=C1CC2CCC(C1)N2C,999 µM
10,CON=C1CCN(C)CC1,50.1 µM
11,C#CCCON=C1CCN(C)CC1,1.58 µM
12,C#CC(C)ON=C1CC2CCC(C1)N2C (stereo unspecified),9.99 µM
13,C#CCCCON=C1CCN(C)CC1,7.94 µM
14,C#CCC(C)ON=C1CC2CCC(C1)N2C (stereo unspecified),0.1 µM
15,CC#CCCON=C1CCN(C)CC1,1.99 µM
16,CN1CCC(=NO)CC1,501 µM
17,C#CC(C)ON=C1CCN(C)CC1 (stereo unspecified),5.01 µM
18,C#CCON=C1CCN(C)CC1,50.1 µM
19,C#CCCCON=C1CC2CCC(C1)N2C,0.63 µM
20,CCC#CCON=C1CC2CCC(C1)N2C,5.01 µM
21,CC#CCON=C1CC2CCC(C1)N2C,0.501 µM
22,C#CCC(C)ON=C1CCN(C)CC1 (stereo unspecified),3.16 µM
23,O=C1CCCN1CC#CCN1CCCC1 [1-[4-(2-oxo-pyrrolidin-1-yl)-but-2-ynyl]-pyrrolidinium],0.63 µM
24,C[N+](C)(C)CC#CCOC(=O)Nc1cccc(Cl)c1 [McN-A-343],5.01 µM
